This is an account of results in ChEMBL document CHEMBL1140794, “Discovery of 3-aryl-3-methyl-1H-quinoline-2,4-diones as a new class of selective 5-HT6 receptor antagonists” (Bioorg Med Chem Lett, 2008).

Test [1] concerns the target T1, 5-hydroxytryptamine receptor 6 (Homo sapiens, UniProt P50406). In words: Displacement of [3H]LSD from human cloned 5HT6 receptor expressed in HEK293 cells. The format is cell-based. (In a radioligand displacement assay an active substance lowers the binding of a labelled ligand.)
In a further test the target is D(2) dopamine receptor (Homo sapiens, UniProt P14416). In words: Displacement of [3H]spiperone from human cloned dopamine D2 receptor.
For test [2], the target named is T2, 5-hydroxytryptamine receptor 1A (Homo sapiens, UniProt P08908).
T2 sequence (P08908 whole entry): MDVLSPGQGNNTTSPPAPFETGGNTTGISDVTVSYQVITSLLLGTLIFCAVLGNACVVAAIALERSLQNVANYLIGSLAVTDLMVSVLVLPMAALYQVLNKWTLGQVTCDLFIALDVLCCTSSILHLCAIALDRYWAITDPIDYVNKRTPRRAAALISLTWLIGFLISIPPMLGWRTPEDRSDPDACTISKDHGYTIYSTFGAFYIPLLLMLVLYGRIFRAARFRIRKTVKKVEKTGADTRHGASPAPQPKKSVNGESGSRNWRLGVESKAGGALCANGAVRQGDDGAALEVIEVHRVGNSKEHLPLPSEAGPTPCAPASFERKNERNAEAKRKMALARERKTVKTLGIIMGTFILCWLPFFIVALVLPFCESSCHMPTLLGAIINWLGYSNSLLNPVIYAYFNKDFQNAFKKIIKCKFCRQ
The test can be described thus: Displacement of [3H]8-OH-DPAT from human cloned 5HT1A receptor.

The target in test [3] is T3, 5-hydroxytryptamine receptor 2C (Homo sapiens, UniProt P28335).
T3 sequence (P28335 whole entry): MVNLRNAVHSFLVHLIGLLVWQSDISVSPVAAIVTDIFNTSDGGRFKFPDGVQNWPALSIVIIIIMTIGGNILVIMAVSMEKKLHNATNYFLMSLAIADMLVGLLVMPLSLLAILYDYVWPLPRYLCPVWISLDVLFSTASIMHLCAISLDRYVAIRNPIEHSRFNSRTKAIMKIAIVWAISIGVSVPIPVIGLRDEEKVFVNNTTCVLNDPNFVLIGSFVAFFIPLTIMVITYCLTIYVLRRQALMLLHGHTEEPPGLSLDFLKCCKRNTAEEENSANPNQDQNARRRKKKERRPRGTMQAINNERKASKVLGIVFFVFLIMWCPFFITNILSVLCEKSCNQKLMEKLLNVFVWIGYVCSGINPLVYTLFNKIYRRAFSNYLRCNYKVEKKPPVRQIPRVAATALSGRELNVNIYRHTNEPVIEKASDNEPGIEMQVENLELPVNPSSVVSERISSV
In words: Displacement of [3H]mesulergine from human cloned 5HT2C receptor.

Test [4] concerns the target 5-hydroxytryptamine receptor 2A (Homo sapiens, UniProt P28223). The test can be described thus: Displacement of [3H]ketanserin from human cloned 5HT2A receptor.
For test [5], the target named is 5-hydroxytryptamine receptor 7 (Homo sapiens, UniProt P34969). In words: Displacement of [3H]LSD from human cloned 5HT7 receptor.
A further test addresses T4, D(4) dopamine receptor (Homo sapiens, UniProt P21917).
T4 sequence (P21917 whole entry): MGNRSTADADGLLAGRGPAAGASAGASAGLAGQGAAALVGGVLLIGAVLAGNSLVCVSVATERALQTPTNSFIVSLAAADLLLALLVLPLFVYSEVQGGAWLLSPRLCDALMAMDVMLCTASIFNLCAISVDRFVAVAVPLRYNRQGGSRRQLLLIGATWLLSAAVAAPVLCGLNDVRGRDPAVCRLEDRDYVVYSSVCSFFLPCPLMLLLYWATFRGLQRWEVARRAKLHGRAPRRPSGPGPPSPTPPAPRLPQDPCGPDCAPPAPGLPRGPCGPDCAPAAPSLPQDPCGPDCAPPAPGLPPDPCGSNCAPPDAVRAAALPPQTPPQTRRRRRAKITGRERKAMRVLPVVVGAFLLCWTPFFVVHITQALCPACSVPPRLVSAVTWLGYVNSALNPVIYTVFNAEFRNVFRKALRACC
In words: Displacement of [3H]spiperone from human cloned dopamine D4 receptor.

Another test has as its target D(1A) dopamine receptor (Homo sapiens, UniProt P21728). In words: Displacement of [3H]SCH-23390 from human cloned dopamine D1 receptor.
In the next test the target is D(3) dopamine receptor (Homo sapiens, UniProt P35462). The test can be described thus: Displacement of [3H]spiperone from human cloned dopamine D3 receptor.
Test [6] addresses T1, 5-hydroxytryptamine receptor 6. The test can be described thus: Antagonist activity at human cloned 5HT6 receptor expressed in HeLa cells assessed as inhibition of 5-HT-stimulated cAMP accumulation after 20 mins by enzyme-immunoassay. It is filed as functional, cell-based. The procedure, abridged:
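[…] and test compounds were added to HBSS (pH 7.4) containing 1 mM MgCl₂, 1 mM CaCl₂ and 1-methyl-3-isobutylxanthine (IBMX) at 100. After 20 min at 37 °C, intracellular cAMP was measured by enzyme immunoassay. Compounds that inhibited 5-HT-stimulated cAMP accumulation were classed as antagonists.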

Chain of 5-hydroxytryptamine receptor 7 (P34969 whole entry): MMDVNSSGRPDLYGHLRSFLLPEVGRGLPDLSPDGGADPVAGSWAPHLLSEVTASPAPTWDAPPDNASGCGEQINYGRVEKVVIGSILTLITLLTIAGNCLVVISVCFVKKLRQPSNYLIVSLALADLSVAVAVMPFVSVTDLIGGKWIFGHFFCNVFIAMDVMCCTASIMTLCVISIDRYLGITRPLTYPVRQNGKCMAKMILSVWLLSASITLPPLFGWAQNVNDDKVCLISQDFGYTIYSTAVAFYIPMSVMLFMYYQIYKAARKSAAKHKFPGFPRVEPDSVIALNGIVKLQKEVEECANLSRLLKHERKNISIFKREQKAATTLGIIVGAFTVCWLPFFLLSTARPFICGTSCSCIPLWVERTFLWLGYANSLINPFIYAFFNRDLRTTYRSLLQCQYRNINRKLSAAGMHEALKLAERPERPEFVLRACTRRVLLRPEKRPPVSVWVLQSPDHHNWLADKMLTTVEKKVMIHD
Chain of D(1A) dopamine receptor (P21728 whole entry): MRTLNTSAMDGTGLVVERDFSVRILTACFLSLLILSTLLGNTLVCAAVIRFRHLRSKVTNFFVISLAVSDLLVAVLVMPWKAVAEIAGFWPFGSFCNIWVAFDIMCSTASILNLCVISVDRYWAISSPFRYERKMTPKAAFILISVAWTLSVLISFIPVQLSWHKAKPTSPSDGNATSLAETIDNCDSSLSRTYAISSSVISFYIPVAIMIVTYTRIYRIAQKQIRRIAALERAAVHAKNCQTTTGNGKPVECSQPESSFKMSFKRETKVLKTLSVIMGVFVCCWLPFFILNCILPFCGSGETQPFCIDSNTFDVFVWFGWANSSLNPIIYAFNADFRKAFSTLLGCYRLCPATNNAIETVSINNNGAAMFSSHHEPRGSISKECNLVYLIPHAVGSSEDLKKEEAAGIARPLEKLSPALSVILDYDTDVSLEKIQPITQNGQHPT
Chain of D(2) dopamine receptor (P14416 whole entry): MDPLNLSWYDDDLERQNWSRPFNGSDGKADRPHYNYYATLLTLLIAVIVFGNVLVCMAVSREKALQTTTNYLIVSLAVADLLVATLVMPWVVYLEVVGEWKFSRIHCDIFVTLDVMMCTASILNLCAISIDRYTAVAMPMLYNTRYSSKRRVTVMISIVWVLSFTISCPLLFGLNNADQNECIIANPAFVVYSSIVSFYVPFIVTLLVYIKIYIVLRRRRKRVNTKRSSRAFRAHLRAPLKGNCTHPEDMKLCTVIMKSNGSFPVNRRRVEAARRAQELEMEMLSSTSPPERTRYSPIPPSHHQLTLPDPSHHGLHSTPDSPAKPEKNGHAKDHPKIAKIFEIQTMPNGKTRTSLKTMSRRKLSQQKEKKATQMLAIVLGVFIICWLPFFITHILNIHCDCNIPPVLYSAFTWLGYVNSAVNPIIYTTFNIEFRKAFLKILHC
T1 sequence (P50406 whole entry): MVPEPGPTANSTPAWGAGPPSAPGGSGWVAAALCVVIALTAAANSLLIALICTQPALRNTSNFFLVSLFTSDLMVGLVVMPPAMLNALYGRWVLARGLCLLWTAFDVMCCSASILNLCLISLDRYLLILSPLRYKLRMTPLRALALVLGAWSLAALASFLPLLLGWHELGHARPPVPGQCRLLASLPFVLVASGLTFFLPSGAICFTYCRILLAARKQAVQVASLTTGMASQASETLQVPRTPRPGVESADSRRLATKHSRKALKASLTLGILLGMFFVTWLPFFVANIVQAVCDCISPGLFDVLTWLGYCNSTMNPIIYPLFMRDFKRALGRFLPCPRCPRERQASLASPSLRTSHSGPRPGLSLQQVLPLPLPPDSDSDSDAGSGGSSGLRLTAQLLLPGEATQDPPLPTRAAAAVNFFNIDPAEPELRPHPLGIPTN
Chain of 5-hydroxytryptamine receptor 2A (P28223 whole entry): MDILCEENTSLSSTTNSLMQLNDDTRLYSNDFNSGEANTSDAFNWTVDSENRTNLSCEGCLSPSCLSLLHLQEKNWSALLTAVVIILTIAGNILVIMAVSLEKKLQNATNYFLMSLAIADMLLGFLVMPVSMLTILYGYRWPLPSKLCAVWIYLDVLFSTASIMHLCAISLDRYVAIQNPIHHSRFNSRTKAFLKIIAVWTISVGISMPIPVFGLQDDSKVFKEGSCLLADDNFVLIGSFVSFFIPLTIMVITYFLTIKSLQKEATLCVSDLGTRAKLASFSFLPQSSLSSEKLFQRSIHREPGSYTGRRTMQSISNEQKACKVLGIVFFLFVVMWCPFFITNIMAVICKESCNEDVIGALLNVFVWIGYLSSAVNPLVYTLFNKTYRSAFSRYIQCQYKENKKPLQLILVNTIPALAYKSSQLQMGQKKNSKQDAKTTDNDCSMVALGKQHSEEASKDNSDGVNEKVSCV
Chain of D(3) dopamine receptor (P35462 whole entry): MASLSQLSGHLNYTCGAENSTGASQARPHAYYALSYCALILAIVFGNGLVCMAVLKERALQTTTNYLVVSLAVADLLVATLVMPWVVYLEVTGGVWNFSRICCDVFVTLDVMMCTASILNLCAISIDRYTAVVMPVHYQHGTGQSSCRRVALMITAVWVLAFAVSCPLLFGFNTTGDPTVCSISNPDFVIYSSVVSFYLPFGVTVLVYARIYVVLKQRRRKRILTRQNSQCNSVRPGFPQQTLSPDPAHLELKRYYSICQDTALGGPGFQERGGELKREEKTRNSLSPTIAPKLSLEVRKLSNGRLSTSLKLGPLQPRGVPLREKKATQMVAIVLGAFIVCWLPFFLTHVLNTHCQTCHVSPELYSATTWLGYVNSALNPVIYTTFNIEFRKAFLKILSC

By Ki is commonly meant a dissociation constant, usually derived from enzyme kinetics or from competition with a known ligand. Low readings indicate a stronger hold on the target, high ones a looser hold on the target. `COc1cc(Br)c2c(c1)NC(=O)C(C)(c1ccccc1)C2=O` (stereo not drawn): in test [1], affinity was put at a Ki of 73.2 nM.

Regarding `CN(C)c1cc(Cl)c2c(c1)NC(=O)C(C)(c1ccccc1)C2=O` (stereo not drawn), the Ki in test [1] came to 715 nM.

On to `CC1(c2ccc(Cl)cc2)C(=O)Nc2cc(Cl)cc(Cl)c2C1=O` (stereo not drawn), for which the Ki in [1] was 877 nM. The Ki values of the last two molecules are within 1.5-fold of each other.

`CC1(c2ccccc2)C(=O)Nc2cc(Br)cc(Br)c2C1=O` (stereo not drawn) registered a Ki in test [1] of 197 nM.

On to `CN(C)c1ccc(C2(C)C(=O)Nc3cc(Cl)cc(Cl)c3C2=O)cc1` (stereo not drawn), for which the Ki in [1] worked out at 346 nM.

For the molecule `CC1(c2ccc(I)cc2)C(=O)Nc2cc(Cl)cc(Cl)c2C1=O` (stereo not drawn), the affinity in test [1], expressed as Ki, was 952 nM. This Ki lies about 2.8-fold higher than the previous one.

In [1], `CCNc1ccc(C2(C)C(=O)Nc3cc(Cl)cc(Cl)c3C2=O)cc1` (stereo not drawn) came in with a Ki of 28.3 nM.

With `CC1(c2cccc(OCc3ccccc3)c2)C(=O)Nc2cc(Cl)cc(Cl)c2C1=O` (stereo not drawn), the Ki was over 10000 nM at D(2) dopamine receptor; 170 nM in test [2]; over 10000 nM in test [3]; 720 nM in [4]; 600 nM in [5]; over 10000 nM at D(4) dopamine receptor. Also, the Ki in test [1] is 82.4 nM; on D(1A) dopamine receptor it was 120 nM; at D(3) dopamine receptor, over 10000 nM.

The molecule `COc1ccc(C2(C)C(=O)Nc3cc(Cl)cc(Cl)c3C2=O)cc1[N+](=O)[O-]` (stereo not drawn) gave a Ki in test [1] of over 1000 nM.

Consider `CC1(c2ccccc2)C(=O)Nc2cc(Cl)c(Cl)cc2C1=O` (stereo not drawn), for which, in test [1], the Ki is over 1000 nM.

`CC1(c2ccccc2)C(=O)Nc2c(Br)cc(Br)cc2C1=O` (stereo not drawn) yielded a Ki in test [1] of over 1000 nM.

`COc1ccc(C2(C)C(=O)Nc3cc(Cl)cc(Cl)c3C2=O)cc1` (stereo not drawn): in test [1], the Ki is 147 nM.

With `CC1(c2ccc(O)c([N+](=O)[O-])c2)C(=O)Nc2cc(Cl)cc(Cl)c2C1=O` (stereo not drawn), the Ki in [1] was over 1000 nM.

For orientation: IC50 means the midpoint of a concentration-inhibition curve. On to `CC1(c2ccc(O)cc2)C(=O)Nc2cc(Cl)cc(Cl)c2C1=O` (stereo not drawn), for which the Ki (at D(2) dopamine receptor; in [2]; in [3]; in [4]; in test [5]; at D(4) dopamine receptor) was over 10000 nM throughout. The Ki in [1] is 12.3 nM; at D(1A) dopamine receptor it was over 10000 nM; on D(3) dopamine receptor, over 10000 nM. Moreover, in [6], the IC50 was determined as 615 nM.

In test [1], `CC1(c2ccc(N)cc2)C(=O)Nc2cc(Cl)cc(Cl)c2C1=O` (stereo not drawn) gave a Ki of 156 nM.

In the case of `CC1(c2ccc(O)c(Br)c2)C(=O)Nc2cc(Cl)cc(Cl)c2C1=O` (stereo not drawn), in test [1], the affinity, expressed as Ki, was 77.5 nM.

In test [1], `COc1ccc([C@]2(C)C(=O)Nc3cc(Cl)cc(Cl)c3C2=O)cc1` had a Ki of 293 nM.

In [1], `COc1ccc([C@@]2(C)C(=O)Nc3cc(Cl)cc(Cl)c3C2=O)cc1` yielded a Ki of 893 nM. Compared with the last molecule, the Ki is about 3-fold higher.

As to `CC1(c2ccccc2)C(=O)Nc2ccccc2C1=O` (stereo not drawn), the inhibitory constant (Ki) in test [1] is over 1000 nM.

In the case of `CNc1ccc(C2(C)C(=O)Nc3cc(Cl)cc(Cl)c3C2=O)cc1` (stereo not drawn), in test [1], the affinity, expressed as Ki, was 257 nM.

Consider `CCN(CC)c1ccc(C2(C)C(=O)Nc3cc(Cl)cc(Cl)c3C2=O)cc1` (stereo not drawn), for which, in [1], affinity was put at a Ki of 9.2 nM.

In test [1], `CC1(c2ccc(OCc3ccccc3)c(Br)c2)C(=O)Nc2cc(Cl)cc(Cl)c2C1=O` (stereo not drawn) yielded a Ki of over 1000 nM.

Molecule `CC1(c2ccccc2)C(=O)Nc2cc(Cl)ccc2C1=O` (stereo not drawn) came in with a Ki in test [1] of over 1000 nM.

On to `COc1cc(Cl)c2c(c1)NC(=O)C(C)(c1ccccc1)C2=O` (stereo not drawn), for which, in test [1], affinity was put at a Ki of 345 nM. In other words, the sub-micromolar range.

The molecule `CC1(c2ccc(Br)cc2)C(=O)Nc2cc(Cl)cc(Cl)c2C1=O` (stereo not drawn) registered a Ki in test [1] of 304 nM.

For `CC1(c2cccc(O)c2)C(=O)Nc2cc(Cl)cc(Cl)c2C1=O` (stereo not drawn), the Ki (at D(2) dopamine receptor; in test [2]; in [3]; in [4]; in test [5]; on D(4) dopamine receptor) was over 10000 nM each time. In addition, the Ki in test [1] is 30.1 nM; at D(1A) dopamine receptor, 1810 nM; on D(3) dopamine receptor, over 10000 nM.

In [1], `CC1(c2ccc([N+](=O)[O-])cc2)C(=O)Nc2cc(Cl)cc(Cl)c2C1=O` (stereo not drawn) yielded a Ki of over 1000 nM.

For `COc1cc2c(c(OC)c1)C(=O)C(C)(c1ccccc1)C(=O)N2` (stereo not drawn), the Ki in test [1] amounted to 728 nM.

Consider `COc1ccc(NS(=O)(=O)c2sc3ccc(Cl)cc3c2C)cc1N1CCNCC1`, for which the Ki on D(2) dopamine receptor was determined as 460 nM; in [3], 530 nM; in test [4], 1740 nM; at D(4) dopamine receptor it was 130 nM; at D(1A) dopamine receptor, 120 nM.

For `CNc1cc(NS(=O)(=O)c2ccc(N)cc2)cc(NC)n1`, in test [1], the Ki was found to be 512 nM.

Take `CC1(c2ccccc2)C(=O)Nc2cc(Cl)cc(Cl)c2C1=O` (racemic): the Ki (at D(2) dopamine receptor; in test [2]; in test [3]; in test [4]; in test [5]; at D(4) dopamine receptor) was over 10000 nM each time. Besides, the results for the Ki (in test [1]; at D(1A) dopamine receptor; on D(3) dopamine receptor) were 54.7 nM, over 10000 nM and over 10000 nM, respectively.
